One assay deals with Candida dubliniensis. The assay is described as follows: Antifungal activity against Candida dubliniensis SM 26 clinical isolate assessed as concentration required to inhibit fungal growth after 24 hrs by TLC assay. In kind it is functional. The method, boiled down:
(§1)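 Direct TLC bioautography: compound amounts from 50 to 1.56 μg applied to precoated TLC plates, overlaid with Mueller Hinton or Sabouraud agar inoculated with microorganism suspension (10⁵ cfu mL⁻¹). Plates incubated 24 h at 37 °C, then stained with aqueous 2,3,5-triphenyltetrazolium chloride (1 mg mL⁻¹). The lowest amount giving an inhibition zone was recorded; <50 μg counted active. Triplicate.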

For another assay, the system named is Candida tropicalis. The assay is described as follows: Antifungal activity against Candida tropicalis ATCC 750 assessed as concentration required to inhibit fungal growth after 24 hrs by TLC assay. In kind it is functional. In a few lines:
as §1

Another assay relates to Cryptococcus neoformans. The assay is described as follows: Antifungal activity against Cryptococcus neoformans ATCC 28952 assessed as concentration required to inhibit fungal growth after 24 hrs by TLC assay. Type of assay: functional. The method, boiled down:
as §1

Assay [1] can be described thus: Antibacterial activity against Salmonella Setubal ATCC 19196 assessed as concentration required to inhibit bacterial growth after 24 hrs by TLC assay. Type of assay: functional, Salmonella enterica subsp. enterica serovar Setubal. In a few lines:
as §1

The next assay deals with Escherichia coli. The assay is described as follows: Antibacterial activity against Escherichia coli ATCC 11103 assessed as concentration required to inhibit bacterial growth after 24 hrs by TLC assay. In kind it is functional. The method, boiled down: as §1
The test system of the next assay is Candida albicans. The assay is described as follows: Antifungal activity against Candida albicans ATCC 10231 assessed as concentration required to inhibit fungal growth after 24 hrs by TLC assay. Type of assay: functional. The method, boiled down:
as §1

Assay [2] has as its system Staphylococcus epidermidis. Briefly: Antibacterial activity against Staphylococcus epidermidis ATCC 12228 assessed as concentration required to inhibit bacterial growth after 24 hrs by TLC assay. Type of assay: functional. In a few lines:
as §1

Another assay relates to Saccharomyces cerevisiae. The assay is described as follows: Antifungal activity against Saccharomyces cerevisiae ATCC 2601 assessed as concentration required to inhibit fungal growth after 24 hrs by TLC assay. In kind it is functional. In a few lines:
as §1

Another assay has as its system Kocuria rhizophila. The assay is described as follows: Antibacterial activity against Micrococcus luteus ATCC 9341 assessed as concentration required to inhibit bacterial growth after 24 hrs by TLC assay. In kind it is functional. In a few lines: as §1
A further assay has as its system Staphylococcus aureus. Briefly: Antibacterial activity against Staphylococcus aureus ATCC 6538p assessed as concentration required to inhibit bacterial growth after 24 hrs by TLC assay. In kind it is functional. The method, boiled down:
as §1

The subject of a further assay is Klebsiella pneumoniae. Briefly: Antibacterial activity against Klebsiella pneumoniae ATCC 10031 assessed as concentration required to inhibit bacterial growth after 24 hrs by TLC assay. In kind it is functional. In a few lines:
as §1

Some results are limits rather than exact numbers.

In the case of `CC[C@H](C)[C@@H]1NC(=O)[C@@H](NC(=O)[C@H](CC(C)C)N(C)C)[C@H](c2ccccc2)Oc2ccc(cc2)/C=C\NC1=O` (mixture of isomers), the Activity (in the assay with Candida dubliniensis; in the assay with Candida tropicalis; in the assay on Cryptococcus neoformans; in assay [1]; in the assay with Escherichia coli; in the assay on Candida albicans) was greater than 50 µg each time. Further, the Activity (in [2]; with Saccharomyces cerevisiae; with Kocuria rhizophila; with Staphylococcus aureus; in the assay with Klebsiella pneumoniae) was greater than 50 µg each time.

Consider `COC(=O)[C@H](Cc1ccccc1)NC(=O)[C@H]([C@H](O)c1ccccc1)N1CN(C)[C@@H](CC(C)C)C1=O`, for which the Activity was less than 50 µg with Candida dubliniensis; less than 50 µg in the assay on Candida tropicalis; less than 50 µg in the assay on Cryptococcus neoformans; 25 µg in assay [1]; greater than 50 µg in the assay on Escherichia coli; less than 50 µg in the assay on Candida albicans. Further, the Activity in assay [2] is 50 µg; with Saccharomyces cerevisiae, less than 50 µg; with Kocuria rhizophila it was less than 50 µg; with Staphylococcus aureus, less than 50 µg; with Klebsiella pneumoniae, 50 µg.

`COC(=O)[C@H](CC(C)C)NC(=O)[C@H](NC(=O)[C@H](CC(C)C)N(C)C)[C@@H](O)c1ccccc1` (mixture of isomers): the Activity (in the assay with Candida dubliniensis; in the assay on Candida tropicalis; with Cryptococcus neoformans; in assay [1]; with Escherichia coli; in the assay on Candida albicans) was less than 50 µg each time. Also, the Activity (in [2]; in the assay with Saccharomyces cerevisiae; with Kocuria rhizophila; in the assay on Staphylococcus aureus; in the assay on Klebsiella pneumoniae) was less than 50 µg each time.

Take `COC(=O)[C@H](CC(C)C)NC(=O)[C@@H](NC(=O)[C@H](CC(C)C)N(C)C)[C@@H](Oc1ccc(C=O)cc1)c1ccccc1` (mixture of isomers): the Activity (in the assay on Candida dubliniensis; in the assay on Candida tropicalis; in the assay with Cryptococcus neoformans; in assay [1]; in the assay with Escherichia coli; in the assay with Candida albicans) was less than 50 µg in each case. In addition, the Activity (in [2]; in the assay on Saccharomyces cerevisiae; in the assay on Kocuria rhizophila; with Staphylococcus aureus; with Klebsiella pneumoniae) was less than 50 µg each time.

Turning to `COC(=O)[C@H](Cc1ccccc1)NC(=O)[C@@H]([C@H](Oc1ccc(C=O)cc1)c1ccccc1)N1CN(C)[C@@H](CC(C)C)C1=O` (mixture of isomers), the Activity (in the assay on Candida dubliniensis; in the assay on Candida tropicalis; in the assay on Cryptococcus neoformans; in [1]; in the assay on Escherichia coli; in the assay on Candida albicans) was less than 50 µg each time. For the same molecule, the Activity (in [2]; with Saccharomyces cerevisiae; in the assay on Kocuria rhizophila; in the assay with Staphylococcus aureus; in the assay with Klebsiella pneumoniae) was less than 50 µg in each case.

As for `COC(=O)[C@H](CC(C)C)NC(=O)[C@@H]([C@@H](O)c1ccccc1)N1CN(C)[C@@H](CC(C)C)C1=O` (mixture of isomers), the Activity (in the assay with Candida dubliniensis; in the assay with Candida tropicalis; in the assay with Cryptococcus neoformans; in [1]; with Escherichia coli; in the assay on Candida albicans) was less than 50 µg throughout. In addition, the Activity (in [2]; in the assay on Saccharomyces cerevisiae; in the assay with Kocuria rhizophila; with Staphylococcus aureus; with Klebsiella pneumoniae) was less than 50 µg each time.

For `CC(C)C[C@@H](C(=O)N[C@@H]1C(=O)N[C@@H](Cc2ccccc2)C(=O)N/C=C\c2ccc(cc2)O[C@H]1c1ccccc1)N(C)C`, the Activity (in the assay with Candida dubliniensis; with Candida tropicalis; in the assay on Cryptococcus neoformans; in assay [1]; in the assay on Escherichia coli; in the assay on Candida albicans) was greater than 50 µg throughout. For the same molecule, the Activity (in assay [2]; in the assay on Saccharomyces cerevisiae; in the assay with Kocuria rhizophila; with Staphylococcus aureus; in the assay with Klebsiella pneumoniae) was greater than 50 µg each time.

As to `COC(=O)[C@H](Cc1ccccc1)NC(=O)[C@H]([C@@H](Oc1ccc(C=O)cc1)c1ccccc1)N1CN(C)[C@@H](CC(C)C)C1=O` (mixture of isomers), the Activity (in the assay with Candida dubliniensis; in the assay with Candida tropicalis; in the assay with Cryptococcus neoformans; in assay [1]; with Escherichia coli; in the assay with Candida albicans) was less than 50 µg in each case. Further, the Activity (in [2]; with Saccharomyces cerevisiae; with Kocuria rhizophila; with Staphylococcus aureus; in the assay on Klebsiella pneumoniae) was less than 50 µg in each case.

For `COC(=O)[C@H](Cc1ccccc1)NC(=O)[C@@H](NC(=O)[C@@H](N)CC(C)C)[C@H](O)c1ccccc1`, the Activity in the assay on Candida dubliniensis was less than 50 µg; with Candida tropicalis, less than 50 µg; in the assay with Cryptococcus neoformans, less than 50 µg; in [1] it was less than 50 µg; with Escherichia coli, 1.5 µg; in the assay on Candida albicans it was less than 50 µg. The Activity in [2] was greater than 50 µg; in the assay on Saccharomyces cerevisiae, less than 50 µg; in the assay on Kocuria rhizophila it was less than 50 µg; with Staphylococcus aureus, less than 50 µg; in the assay with Klebsiella pneumoniae it was less than 50 µg.

`COC(=O)[C@H](CC(C)C)NC(=O)[C@H](NC(=O)[C@H](CC(C)C)NC(=O)OCc1ccccc1)[C@@H](O)c1ccccc1` (mixture of isomers): the Activity (in the assay on Candida dubliniensis; in the assay with Candida tropicalis; in the assay with Cryptococcus neoformans; in [1]; with Escherichia coli; in the assay on Candida albicans) was less than 50 µg in each case. The Activity (in assay [2]; in the assay on Saccharomyces cerevisiae; in the assay on Kocuria rhizophila; in the assay with Staphylococcus aureus; in the assay on Klebsiella pneumoniae) was less than 50 µg each time.

`COC(=O)[C@H](CC(C)C)NC(=O)[C@H](NC(=O)[C@H](CC(C)C)N(C)C)[C@H](Oc1ccc(C=O)cc1)c1ccccc1` (mixture of isomers): the Activity (with Candida dubliniensis; with Candida tropicalis; in the assay with Cryptococcus neoformans; in assay [1]; in the assay on Escherichia coli; with Candida albicans) was less than 50 µg in each case. In addition, the Activity (in [2]; in the assay with Saccharomyces cerevisiae; in the assay on Kocuria rhizophila; in the assay with Staphylococcus aureus; in the assay with Klebsiella pneumoniae) was less than 50 µg each time.

For `CC[C@H](C)[C@H](NC(=O)[C@@H]([C@@H](O)c1ccccc1)N1CN(C)[C@@H](CC(C)C)C1=O)C(=O)OC` (mixture of isomers), the Activity (with Candida dubliniensis; in the assay on Candida tropicalis; with Cryptococcus neoformans; in assay [1]; with Escherichia coli; in the assay with Candida albicans) was less than 50 µg each time. In addition, the Activity (in assay [2]; in the assay on Saccharomyces cerevisiae; in the assay with Kocuria rhizophila; in the assay with Staphylococcus aureus; with Klebsiella pneumoniae) was less than 50 µg in each case.

`CC[C@H](C)[C@H](NC(=O)[C@H](NC(=O)[C@H](CC(C)C)NC(=O)OCc1ccccc1)[C@@H](O)c1ccccc1)C(=O)OC` (mixture of isomers): the Activity (in the assay with Candida dubliniensis; in the assay with Candida tropicalis; with Cryptococcus neoformans; in [1]; in the assay with Escherichia coli; with Candida albicans) was less than 50 µg throughout. Further, the Activity (in assay [2]; in the assay on Saccharomyces cerevisiae; in the assay on Kocuria rhizophila; in the assay with Staphylococcus aureus; in the assay with Klebsiella pneumoniae) was less than 50 µg in each case.

Consider `COC(=O)[C@H](Cc1ccccc1)NC(=O)[C@H](NC(=O)[C@@H](N)CC(C)C)[C@@H](O)c1ccccc1` (mixture of isomers), for which the Activity in the assay on Candida dubliniensis was less than 50 µg; with Candida tropicalis, less than 50 µg; with Cryptococcus neoformans, less than 50 µg; in assay [1] it was less than 50 µg; in the assay with Escherichia coli, 12.5 µg; in the assay on Candida albicans, less than 50 µg. Also, the Activity in [2] is 3.1 µg; with Saccharomyces cerevisiae, less than 50 µg; with Kocuria rhizophila, less than 50 µg; in the assay on Staphylococcus aureus it was less than 50 µg; in the assay on Klebsiella pneumoniae, less than 50 µg.

For the origin of these results see ChEMBL document CHEMBL2407049, “Cyclopeptide alkaloids: stereochemistry and synthesis of the precursors of discarines C and D and myrianthine A” (2013).
